Where two headings read alike, the source gives them in different places. Blank lines part the entries; values can stand above or below the molecule they belong to.
Columns and labels:
rat α7 nAChR [1] = target: T1, rat α7 nAChR (Rattus norvegicus, UniProt Q05941); experiment: Two-electrode voltage clamp at rα7 nAChRs expressed in Xenopus laevis oocytes; format: cell-based
human CaV2.2 channel [2] = target: T2, human CaV2.2 channel (Homo sapiens, UniProt Q00975); experiment: Whole-cell patch clamp recording of CaV2.2 channels expressed in HEK293T cells; format: cell-based
In short: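 Human CaV2.2 transiently expressed in HEK293T cells; whole-cell patch clamp at room temperature 24–48 h after transfection. Bath: 10 mM BaCl2, 30 mM TEA-Cl, pH 7.35. Pipette (2–3 MΩ): K-gluconate with 5 mM EGTA, pH 7.2. Ba2+ currents evoked from −80 mV by steps to −10 or −15 mV at 0.1 Hz, in the absence and presence of test compound.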

mice [3] = experiment: Rota-rod test; format: in vivo
In short: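 Rota-rod, mice n = 5/condition. Test compound 30 mg/kg, single dose (tested right after) or daily for 7 days (tested day 8); vehicle controls. Falls from the rod counted over a 30 s test, every 15 min for 1 h. Mice with <3 or >6 falls in the pretest were excluded.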

rat α9α10 nAChR = rat α9α10 nAChR (Rattus norvegicus, UniProt P43144+Q9JLB5); experiment: Two-electrode voltage clamp at rα9α10 nAChRs expressed in Xenopus laevis oocytes; format: cell-based; settings: for IC50: Inhibition IC50 (μM), −80 mV
[4] = system: oxaliplatin-induced neuropathic pain in mice; experiment: Oxaliplatin-induced neuropathic pain, cold plate test; format: in vivo
In short: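 Male CD-1 mice, n = 10/condition, given oxaliplatin 2.4 mg/kg i.p. in 5% glucose, 5 days/week for 2 weeks. On day 15: baseline cold plate, then oral test compound (1, 3, 10 or 30 mg/kg, or a two-compound combination at 30 mg/kg each) in 1% carboxymethyl cellulose. Hind-paw licking latency every 15 min for 60–75 min, 30 s cutoff; mean ± SEM; 1-way ANOVA with Bonferroni.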

[5] = same software; cited from earlier work
[6] = system: oxaliplatin-induced neuropathic pain in mice; settings: oxaliplatin model; cited from earlier work
rat α7 nAChR [7] = target: T1, rat α7 nAChR; settings: rα7, same conditions, cited from earlier work
human CaV2.2 channel [8] = target: T2, human CaV2.2 channel; settings: cited from earlier work
mice [9] = experiment: Effect on pain threshold, cold plate test; format: in vivo; settings: acute or repeated (7 days) 30 mg/kg, P > .05 vs vehicle
mice [10] = experiment: Effect on pain threshold, hot plate test; format: in vivo; settings: acute or repeated (7 days) 30 mg/kg, P > .05 vs vehicle
[11] = acute, single dose 30 mg/kg, counted every 15 min for 1 h, P > .05 vs vehicle
[12] = read-out: inhibition of ACh-evoked currents
[13] = oxaliplatin-treated mice, 30 mg/kg oral, cold plate test

T2 sequence (Q00975 whole entry): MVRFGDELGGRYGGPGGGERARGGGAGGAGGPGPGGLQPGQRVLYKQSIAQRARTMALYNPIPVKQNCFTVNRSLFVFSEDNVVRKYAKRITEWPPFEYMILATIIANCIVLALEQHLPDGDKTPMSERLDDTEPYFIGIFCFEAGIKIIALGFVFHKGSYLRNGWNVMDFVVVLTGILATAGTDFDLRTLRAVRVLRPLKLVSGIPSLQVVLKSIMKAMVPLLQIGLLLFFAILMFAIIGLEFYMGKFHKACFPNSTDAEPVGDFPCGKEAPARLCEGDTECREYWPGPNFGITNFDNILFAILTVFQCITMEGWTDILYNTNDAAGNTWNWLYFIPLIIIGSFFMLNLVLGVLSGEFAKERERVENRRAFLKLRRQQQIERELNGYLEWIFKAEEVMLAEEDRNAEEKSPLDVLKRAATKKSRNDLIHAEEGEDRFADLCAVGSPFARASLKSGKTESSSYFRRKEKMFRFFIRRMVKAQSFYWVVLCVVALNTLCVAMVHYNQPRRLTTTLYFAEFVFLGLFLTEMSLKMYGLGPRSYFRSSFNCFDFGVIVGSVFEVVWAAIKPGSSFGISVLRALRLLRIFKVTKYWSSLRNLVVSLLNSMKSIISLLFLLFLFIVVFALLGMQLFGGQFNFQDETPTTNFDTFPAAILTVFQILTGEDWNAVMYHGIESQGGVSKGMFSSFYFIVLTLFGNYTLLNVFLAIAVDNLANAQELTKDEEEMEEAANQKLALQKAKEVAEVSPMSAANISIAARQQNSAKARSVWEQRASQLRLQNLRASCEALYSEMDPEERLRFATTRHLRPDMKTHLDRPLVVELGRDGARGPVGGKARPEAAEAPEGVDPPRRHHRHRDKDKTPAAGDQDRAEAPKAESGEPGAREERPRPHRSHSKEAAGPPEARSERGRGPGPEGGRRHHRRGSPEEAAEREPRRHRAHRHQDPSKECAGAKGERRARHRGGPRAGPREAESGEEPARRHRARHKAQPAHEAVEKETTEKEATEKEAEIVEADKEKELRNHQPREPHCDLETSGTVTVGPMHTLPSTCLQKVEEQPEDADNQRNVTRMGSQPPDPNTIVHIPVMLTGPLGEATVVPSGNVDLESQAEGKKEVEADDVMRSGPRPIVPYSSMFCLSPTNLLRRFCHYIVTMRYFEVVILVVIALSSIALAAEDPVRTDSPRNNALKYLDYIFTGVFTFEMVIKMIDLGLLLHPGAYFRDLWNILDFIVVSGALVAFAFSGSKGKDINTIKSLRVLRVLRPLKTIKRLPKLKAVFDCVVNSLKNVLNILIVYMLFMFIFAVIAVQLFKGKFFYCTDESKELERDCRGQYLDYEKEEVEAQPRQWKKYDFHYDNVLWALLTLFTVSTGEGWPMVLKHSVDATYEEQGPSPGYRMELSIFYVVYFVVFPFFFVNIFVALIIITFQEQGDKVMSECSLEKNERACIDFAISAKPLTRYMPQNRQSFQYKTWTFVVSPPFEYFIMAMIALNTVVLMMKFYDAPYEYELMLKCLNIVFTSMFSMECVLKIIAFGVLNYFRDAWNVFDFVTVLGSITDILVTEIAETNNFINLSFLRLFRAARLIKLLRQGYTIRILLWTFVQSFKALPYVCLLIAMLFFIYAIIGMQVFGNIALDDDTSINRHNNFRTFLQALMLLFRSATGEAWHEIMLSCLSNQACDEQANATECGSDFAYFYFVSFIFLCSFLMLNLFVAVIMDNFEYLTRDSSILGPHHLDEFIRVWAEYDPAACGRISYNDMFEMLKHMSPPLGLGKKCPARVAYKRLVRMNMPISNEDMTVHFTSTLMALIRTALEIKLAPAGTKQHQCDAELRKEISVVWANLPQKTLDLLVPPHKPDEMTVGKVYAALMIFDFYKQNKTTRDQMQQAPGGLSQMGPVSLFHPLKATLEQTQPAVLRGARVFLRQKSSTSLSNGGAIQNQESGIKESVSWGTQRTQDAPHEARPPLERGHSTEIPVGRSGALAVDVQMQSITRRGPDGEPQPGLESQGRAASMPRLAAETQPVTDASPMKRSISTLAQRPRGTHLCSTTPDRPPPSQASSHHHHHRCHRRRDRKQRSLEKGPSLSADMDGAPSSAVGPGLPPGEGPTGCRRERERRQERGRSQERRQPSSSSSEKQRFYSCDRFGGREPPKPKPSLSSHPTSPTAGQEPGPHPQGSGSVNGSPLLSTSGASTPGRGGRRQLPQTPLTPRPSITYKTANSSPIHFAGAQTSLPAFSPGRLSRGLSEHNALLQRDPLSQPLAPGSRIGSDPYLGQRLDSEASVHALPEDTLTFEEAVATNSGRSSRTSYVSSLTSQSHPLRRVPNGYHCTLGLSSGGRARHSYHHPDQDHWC
T2 sequence (P54284 whole entry partner): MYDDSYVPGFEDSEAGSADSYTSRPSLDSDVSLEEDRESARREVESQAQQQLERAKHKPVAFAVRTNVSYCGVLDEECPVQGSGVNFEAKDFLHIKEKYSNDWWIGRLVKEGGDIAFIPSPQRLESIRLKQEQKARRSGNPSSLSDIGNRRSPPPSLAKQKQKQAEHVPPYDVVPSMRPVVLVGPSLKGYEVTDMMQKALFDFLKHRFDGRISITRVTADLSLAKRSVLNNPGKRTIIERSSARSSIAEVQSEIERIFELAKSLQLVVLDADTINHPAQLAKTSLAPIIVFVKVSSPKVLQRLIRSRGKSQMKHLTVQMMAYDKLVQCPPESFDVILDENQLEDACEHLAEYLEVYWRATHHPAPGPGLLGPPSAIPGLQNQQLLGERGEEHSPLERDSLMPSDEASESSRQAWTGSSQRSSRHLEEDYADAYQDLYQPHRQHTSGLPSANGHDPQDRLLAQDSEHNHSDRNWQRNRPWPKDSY
T2 sequence (P54289 25-1103 partner): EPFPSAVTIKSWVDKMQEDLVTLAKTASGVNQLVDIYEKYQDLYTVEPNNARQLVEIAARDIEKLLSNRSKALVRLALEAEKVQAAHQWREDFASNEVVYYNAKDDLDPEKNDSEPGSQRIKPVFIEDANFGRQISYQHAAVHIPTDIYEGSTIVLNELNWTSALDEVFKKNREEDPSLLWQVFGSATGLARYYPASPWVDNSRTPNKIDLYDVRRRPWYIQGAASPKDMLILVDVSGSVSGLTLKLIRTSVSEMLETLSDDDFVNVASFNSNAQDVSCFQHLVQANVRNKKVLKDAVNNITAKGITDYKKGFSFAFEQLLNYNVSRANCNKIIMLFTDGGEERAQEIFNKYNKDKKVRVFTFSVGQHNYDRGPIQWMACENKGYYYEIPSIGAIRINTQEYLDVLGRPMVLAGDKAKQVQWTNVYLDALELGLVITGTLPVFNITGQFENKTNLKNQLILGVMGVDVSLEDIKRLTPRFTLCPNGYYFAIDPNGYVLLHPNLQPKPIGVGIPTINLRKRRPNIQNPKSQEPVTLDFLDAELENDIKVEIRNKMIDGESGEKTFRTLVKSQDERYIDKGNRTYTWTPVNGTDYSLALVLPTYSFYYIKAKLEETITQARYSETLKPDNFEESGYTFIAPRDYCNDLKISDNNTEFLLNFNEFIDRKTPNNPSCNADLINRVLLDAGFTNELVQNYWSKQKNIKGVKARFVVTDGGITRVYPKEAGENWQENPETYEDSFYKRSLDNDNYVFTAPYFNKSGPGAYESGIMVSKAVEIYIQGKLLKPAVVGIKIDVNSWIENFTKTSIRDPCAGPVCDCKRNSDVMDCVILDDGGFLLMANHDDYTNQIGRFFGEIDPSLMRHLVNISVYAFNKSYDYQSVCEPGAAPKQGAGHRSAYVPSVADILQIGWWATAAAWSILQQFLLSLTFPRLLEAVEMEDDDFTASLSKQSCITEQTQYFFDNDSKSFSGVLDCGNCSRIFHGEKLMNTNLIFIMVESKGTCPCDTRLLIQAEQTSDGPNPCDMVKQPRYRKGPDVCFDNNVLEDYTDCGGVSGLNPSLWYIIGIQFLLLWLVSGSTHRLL
rat α9α10 nAChR, sequence (P43144 26-479): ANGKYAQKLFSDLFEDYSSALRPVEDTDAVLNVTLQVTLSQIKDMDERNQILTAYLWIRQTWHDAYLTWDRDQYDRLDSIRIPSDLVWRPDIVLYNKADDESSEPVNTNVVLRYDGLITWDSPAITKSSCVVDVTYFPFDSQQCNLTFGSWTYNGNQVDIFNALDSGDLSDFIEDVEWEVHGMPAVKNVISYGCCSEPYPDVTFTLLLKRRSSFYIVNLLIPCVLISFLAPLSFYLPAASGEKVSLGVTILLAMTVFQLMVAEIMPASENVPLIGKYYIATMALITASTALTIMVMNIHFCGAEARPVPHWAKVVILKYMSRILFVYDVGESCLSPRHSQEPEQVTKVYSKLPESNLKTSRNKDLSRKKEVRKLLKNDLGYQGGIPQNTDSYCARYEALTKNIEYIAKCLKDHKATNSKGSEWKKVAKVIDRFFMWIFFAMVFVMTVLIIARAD
rat α9α10 nAChR, sequence (Q9JLB5 25-447): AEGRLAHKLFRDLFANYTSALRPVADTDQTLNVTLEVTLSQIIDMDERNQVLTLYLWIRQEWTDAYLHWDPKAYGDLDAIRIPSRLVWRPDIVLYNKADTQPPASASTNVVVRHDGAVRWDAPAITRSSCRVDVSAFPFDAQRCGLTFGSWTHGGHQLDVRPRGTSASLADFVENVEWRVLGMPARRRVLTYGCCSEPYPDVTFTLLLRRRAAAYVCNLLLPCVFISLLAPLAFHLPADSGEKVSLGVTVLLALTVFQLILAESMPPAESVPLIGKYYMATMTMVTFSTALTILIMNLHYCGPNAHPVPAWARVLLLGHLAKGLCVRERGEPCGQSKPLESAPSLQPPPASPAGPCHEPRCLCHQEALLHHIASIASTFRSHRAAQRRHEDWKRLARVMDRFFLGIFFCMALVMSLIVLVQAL

SMILES: O=C1[O][Pt]2([NH][C@@H]3CCCC[C@H]3[NH]2)[O]C1=O [Oxaliplatin, reference compound]
IC50 (rat α7 nAChR [1]; read-out: Inhibition IC50, rα7, agonist ACh 30 µM, −80 mV): 200 µM
IC50 (rat α7 nAChR [1]; read-out: Inhibition IC50, rα7, agonist nicotine 25 µM): 200 µM

inhibitory activity at the CaV2.2 channel (in words) (human CaV2.2 channel [2]; CaV2.2 channel): minimal effect
inhibition at 300 µM (human CaV2.2 channel [2]; HEK-293T, read-out: inhibition of whole-cell Ba2+ currents, hCaV2.2, at 300 µM): ~20%
IC50 (rat α9α10 nAChR; rα9α10, agonist ACh 10 µM): 340 ± 21 µM
IC50 (rat α9α10 nAChR; rα9α10, agonist ACh 100 µM): 369 ± 21 µM
inhibition at 300 µM (rat α9α10 nAChR; [12]): 40%
EC50 (rat α7 nAChR [1]): 86 ± 10 µM
Emax (rat α7 nAChR [1]; read-out: maximal efficacy at rα7 nAChRs): 196%
potentiation of ACh-evoked currents (rat α7 nAChR [1]; rα7, 30 µM ACh, 100 µM compound): ~ 100%
Potentiation nH (rat α7 nAChR [1]; rα7, agonist ACh 30 µM): ~2
SMILES: Cc1ccc(NC(=O)/C=C/c2cccs2)cc1 [DM497, (E)-3-(thiophen-2-yl)-N-(p-tolyl)acrylamide]
endurance time (number of falls per 30 seconds) (mice [3]; [11]): did not modify the endurance time
activity when administered alone (cold plate test) ([4]; mice without oxaliplatin, 10 mg/kg): without inducing any activity when administered alone
active dose (antinociceptive activity) ([4]; oxaliplatin model, this work): 10 mg/kg
onset of antinociceptive activity ([4]; oxaliplatin-treated mice, 10 mg/kg oral, cold plate test): 30 min
extent of the antinociceptive effect at 30 mg/kg compared to 10 mg/kg [4, 13]: without changing the extent of the antinociceptive effect
onset of antinociceptive activity [4, 13]: 15 min
antinociceptive activity (licking latency, cold plate test) ([4]; oxaliplatin-treated mice, day 15, single oral 1 mg/kg): but not 1 or 3 mg/kg

SMILES: O=C(/C=C/c1ccco1)N1CCc2ccccc21 [DM489, (E)-3-(furan-2-yl)-1-(indolin-1-yl)prop-2-en-1-one]
LogBBB [5]: 0.17
active dose (antinociceptive activity) [6]: 10 mg/kg

SMILES: Cc1ccc(NC(=O)/C=C/c2ccco2)cc1 [PAM-2, (E)-3-furan-2-yl-N-p-tolyl-acrylamide]
LogBBB [5]: 0.09
LogP [5]: 2.96
IC50 (rat α7 nAChR [7]; read-out: potency at rα7 nAChRs (IC50 as printed)): 12 µM
maximal efficacy at rα7 nAChRs (rat α7 nAChR [7]): 135% ± 4%
IC50 (human CaV2.2 channel [8]): 89 µM
active dose (antinociceptive activity) [6]: 3 mg/kg

IC50 (human CaV2.2 channel [2]): 93 ± 16 µM
pain threshold for cold stimuli (mice [9]): did not change the pain threshold
pain threshold for heat stimuli (mice [10]): did not change the pain threshold
IC50 (rat α9α10 nAChR; rα9α10, agonist ACh 10 µM): 41 ± 4 µM
IC50 (rat α9α10 nAChR; rα9α10, agonist ACh 100 µM): 36 ± 4 µM
inhibition at 30 µM (rat α9α10 nAChR; [12]): ~45%
fold higher antagonist potency than that for DM497 (rat α9α10 nAChR; α9α10 nAChR): > 8 fold
IC50 (rat α7 nAChR [1]): 15.1 ± 1.8 µM
inhibition at 10 µM (rat α7 nAChR [1]; read-out: inhibition of ACh-evoked current amplitude): ~40%
Inhibition nH (rat α7 nAChR [1]; rα7, agonist ACh 30 µM): < 1.5
SMILES: Cc1ccc(N(C)C(=O)/C=C/c2ccco2)cc1 [DM490, (E)-3-(furan-2-yl)-N-methyl-N-(p-tolyl)acrylamide]
endurance time (number of falls per 30 seconds) (mice [3]; [11]): did not modify the endurance time
endurance time (number of falls per 30 seconds) (mice [3]; repeated, 30 mg/kg daily for 7 days, day 8, P > .05 vs vehicle): did not modify the endurance time
activity on oxaliplatin-treated animals (cold plate test) ([4]; 30 mg/kg oral, alone): without inducing any activity on oxaliplatin-treated animals
